This note sets out measurements from ChEMBL document CHEMBL1152472, “AdeIJK, a resistance-nodulation-cell division pump effluxing multiple antibiotics in Acinetobacter baumannii” (2008).

The subject of experiment [1] is Acinetobacter baumannii. In words: Antimicrobial activity against Acinetobacter baumannii BM4579 expressing deltaadeIJK genes isolated from patient with urinary tract infection by E test. In kind it is functional. Conditions: BM4579, Urine. In outline: (§1)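 MICs determined on solid medium (Mueller-Hinton agar) by E-test. The strains are deletion-insertion derivatives of multiresistant urinary isolate BM4454 that lack adeIJK, adeABC or both. Strains were grown at 37°C in brain heart infusion broth or agar or in LB.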

Experiment [2] deals with Acinetobacter baumannii. The experiment in a line: Antimicrobial activity against Acinetobacter baumannii BM4579 expressing adeIJK genes with pAT807 isolated from patient with urinary tract infection by E test. Conditions: BM4579, Urine.
The test system of experiment [3] is Acinetobacter baumannii. The experiment in a line: Antimicrobial activity against Acinetobacter baumannii BM4652 expressing adeIJK genes with pAT807 isolated from patient with urinary tract infection by E test. In kind it is functional. Conditions: BM4652, Urine. In outline:
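E-test MIC on solid medium, with 0.005 mM IPTG added to induce adeIJK carried on plasmid pAT807 in the ΔadeIJK host. Growth was at 37°C.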

For experiment [4], the system named is Acinetobacter baumannii. In words: Antimicrobial activity against Acinetobacter baumannii BM4454 isolated from patient with urinary tract infection by E test. Type of experiment: functional. Conditions: BM4454, Urine. In outline:
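MIC read by E-test strip on solid medium against the multiresistant AdeABC-overexpressing urinary isolate. Strains were grown at 37°C in brain heart infusion or LB.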

Experiment [5] relates to Acinetobacter baumannii. The experiment in a line: Antimicrobial activity against Acinetobacter baumannii BM4651 expressing deltaadeABC genes isolated from patient with urinary tract infection by E test. Conditions: BM4651, Urine.
In experiment [6] the test system is Acinetobacter baumannii. The experiment in a line: Antimicrobial activity against Acinetobacter baumannii BM4652 expressing adeABC adeIJK double mutant isolated from patient with urinary tract infection by E test. Type of experiment: functional. The note with it: BM4652, Urine. In outline:
as §1

In experiment [7] the test system is Acinetobacter baumannii. The experiment in a line: Antimicrobial activity against Acinetobacter baumannii BM4579 expressing adeIJK genes with pAT807 isolated from patient with urinary tract infection by E test. In kind it is functional. Conditions: BM4579, Urine, in the assay text read “agar dilution method” for “E test”.
Experiment [8] relates to Acinetobacter baumannii. In words: Antimicrobial activity against Acinetobacter baumannii BM4652 expressing adeABC adeIJK double mutant isolated from patient with urinary tract infection by agar dilution method. In kind it is functional. The note with it: BM4652, Urine. In outline:
(§2)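 MICs determined by agar dilution on Mueller-Hinton agar with 10^4 CFU/spot; this method was used for ticarcillin and SDS. The strains are ΔadeIJK or ΔadeABC ΔadeIJK deletion-insertion derivatives of urinary isolate BM4454, grown at 37°C in brain heart infusion or LB medium.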

Experiment [9] has as its system Acinetobacter baumannii. The experiment in a line: Antimicrobial activity against Acinetobacter baumannii BM4579 expressing deltaadeIJK genes isolated from patient with urinary tract infection by agar dilution method. Type of experiment: functional. Conditions: BM4579, Urine. In outline: as §2
Experiment [10] has as its system Acinetobacter baumannii. In words: Antimicrobial activity against Acinetobacter baumannii BM4652 expressing adeIJK genes with pAT807 isolated from patient with urinary tract infection by agar dilution method. The note with it: BM4652, Urine. Type of experiment: functional. In outline: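 Agar-dilution MIC (ticarcillin, SDS), with 0.005 mM IPTG added to induce plasmid pAT807-borne adeIJK in the ΔadeIJK background. Growth was at 37°C.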

The subject of experiment [11] is Acinetobacter baumannii. In words: Antimicrobial activity against Acinetobacter baumannii BM4651 expressing deltaadeIJK genes isolated from patient with urinary tract infection by agar dilution method. In kind it is functional. Conditions: BM4651, Urine, in the assay text read “deltaadeABC” for “deltaadeIJK”. In outline:
(§3)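 MIC by agar dilution, the method used for ticarcillin and SDS. Strains were grown at 37°C in brain heart infusion or LB.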

Experiment [12] deals with Acinetobacter baumannii. In words: Antimicrobial activity against Acinetobacter baumannii BM4454 isolated from patient with urinary tract infection by agar dilution method. Type of experiment: functional. The note with it: BM4454, Urine. In outline: as §3

SMILES strings stand for the structures. Converted amounts (≈) assume the structure as drawn. A value given as a limit tells only on which side of the number the result lay.

Regarding `CC[C@H]1OC(=O)[C@H](C)[C@@H](O[C@H]2C[C@@](C)(OC)[C@@H](O)[C@H](C)O2)[C@H](C)[C@@H](O[C@@H]2O[C@H](C)C[C@H](N(C)C)[C@H]2O)[C@](C)(O)C[C@@H](C)CN(C)[C@H](C)[C@@H](O)[C@]1(C)O` [AZITHROMYCIN], the MIC in [1] was 96 µg/mL (≈ 128 µM); in [2], 96 µg/mL (≈ 128 µM); in experiment [3], 24 µg/mL (≈ 32 µM); in experiment [4], 96 µg/mL (≈ 128 µM); in experiment [5] it was 1.5 µg/mL (≈ 2 µM); in [6], 1.5 µg/mL (≈ 2 µM).
`CO/N=C(\C(=O)N[C@@H]1C(=O)N2C(C(=O)O)=C(COC(C)=O)CS[C@H]12)c1csc(N)n1` [CEFOTAXIME]: the MIC in [1] was 1.5 µg/mL (≈ 3.29 µM); in experiment [2], 3 µg/mL (≈ 6.59 µM); in [3], 0.25 µg/mL (≈ 0.549 µM); in [4] it was 8 µg/mL (≈ 17.6 µM); in experiment [5] it was 8 µg/mL (≈ 17.6 µM); in experiment [6], 1.5 µg/mL (≈ 3.29 µM).
`O=C(N[C@H](CO)[C@H](O)c1ccc([N+](=O)[O-])cc1)C(Cl)Cl` [CHLORAMPHENICOL]: the MIC was found to be 64 µg/mL (≈ 198 µM) in [1]; 96 µg/mL (≈ 297 µM) in [2]; 6 µg/mL (≈ 18.6 µM) in [3]; 256 µg/mL (≈ 792 µM) in [4]; 128 µg/mL (≈ 396 µM) in experiment [5]; 16 µg/mL (≈ 49.5 µM) in experiment [6].
As to `CCC[C@@H]1C[C@@H](C(=O)N[C@@H]([C@H]2O[C@H](SC)[C@H](O)[C@@H](O)[C@H]2O)[C@H](C)Cl)N(C)C1` [CLINDAMYCIN], the minimal inhibitory concentration (MIC) in experiment [1] was 48 µg/mL (≈ 113 µM); in [2] it was 48 µg/mL (≈ 113 µM); in experiment [3] it was 2 µg/mL (≈ 4.71 µM); in experiment [4], above 256 µg/mL; in [5], above 256 µg/mL; in experiment [6], 2 µg/mL (≈ 4.71 µM).
As to `CC[C@H]1OC(=O)[C@H](C)[C@@H](O[C@H]2C[C@@](C)(OC)[C@@H](O)[C@H](C)O2)[C@H](C)[C@@H](O[C@@H]2O[C@H](C)C[C@H](N(C)C)[C@H]2O)[C@](C)(O)C[C@@H](C)C(=O)[C@H](C)[C@@H](O)[C@]1(C)O` [ERYTHROMYCIN], the MIC is 8 µg/mL (≈ 10.9 µM) in [1]; 12 µg/mL (≈ 16.4 µM) in experiment [2]; 3 µg/mL (≈ 4.09 µM) in [3]; 12 µg/mL (≈ 16.4 µM) in experiment [4]; 4 µg/mL (≈ 5.45 µM) in [5]; 1.5 µg/mL (≈ 2.04 µM) in [6].
Consider `C[C@@H](O)[C@H]1C(=O)N2C(C(=O)O)=C(SCCNC=N)C[C@H]12` [IMIPENEM ANHYDROUS], for which the MIC in experiment [1] was 0.25 µg/mL (≈ 0.835 µM); in experiment [2], 0.25 µg/mL (≈ 0.835 µM); in [3], 96 µg/mL (≈ 321 µM); in experiment [4], 0.5 µg/mL (≈ 1.67 µM); in experiment [5], 0.5 µg/mL (≈ 1.67 µM); in [6], 0.25 µg/mL (≈ 0.835 µM).
With `C[C@H]1COc2c(N3CCN(C)CC3)c(F)cc3c(=O)c(C(=O)O)cn1c23.C[C@H]1COc2c(N3CCN(C)CC3)c(F)cc3c(=O)c(C(=O)O)cn1c23.O` [LEVOFLOXACIN], the MIC in [1] is 6 µg/mL; in experiment [3], 2 µg/mL; in experiment [4] it was 12 µg/mL; in experiment [5], 3 µg/mL; in experiment [6] it was 0.38 µg/mL.
As for `CN(C)c1ccc(O)c2c1C[C@H]1C[C@H]3[C@H](N(C)C)C(O)=C(C(N)=O)C(=O)[C@@]3(O)C(O)=C1C2=O` [MINOCYCLINE], the minimum inhibitory concentration (MIC) in [1] amounted to 0.25 µg/mL (≈ 0.546 µM); in experiment [2], 1 µg/mL (≈ 2.19 µM); in experiment [3] it was 0.75 µg/mL (≈ 1.64 µM); in experiment [4], 1.5 µg/mL (≈ 3.28 µM); in experiment [5], 0.5 µg/mL (≈ 1.09 µM); in experiment [6], 0.064 µg/mL (≈ 0.14 µM).
Take `COc1c(N2C[C@@H]3CCCN[C@@H]3C2)c(F)cc2c(=O)c(C(=O)O)cn(C3CC3)c12` [MOXIFLOXACIN]: the MIC in experiment [1] came to 12 µg/mL (≈ 29.9 µM); in experiment [2], 16 µg/mL (≈ 39.9 µM); in experiment [4], 12 µg/mL (≈ 29.9 µM); in experiment [5] it was 3 µg/mL (≈ 7.47 µM); in experiment [6], 0.5 µg/mL (≈ 1.25 µM).
On to `CCn1cc(C(=O)O)c(=O)c2cc(F)c(N3CCN(C)CC3)cc21` [PEFLOXACIN], for which the MIC in [1] came to 24 µg/mL (≈ 72 µM); in experiment [2] it was 48 µg/mL (≈ 144 µM); in experiment [3] it was 12 µg/mL (≈ 36 µM); in experiment [4], 48 µg/mL (≈ 144 µM); in experiment [5] it was 24 µg/mL (≈ 72 µM); in experiment [6] it was 4 µg/mL (≈ 12 µM).
For the compound `CO[C@H]1/C=C/O[C@@]2(C)Oc3c(C)c(O)c4c(O)c(c(/C=N/N5CCN(C)CC5)c(O)c4c3C2=O)NC(=O)/C(C)=C\C=C\[C@H](C)[C@H](O)[C@@H](C)[C@@H](O)[C@@H](C)[C@H](OC(C)=O)[C@@H]1C` [RIFAMPIN], the minimal inhibitory concentration (MIC) stood at 2 µg/mL (≈ 2.43 µM) in [1]; 2 µg/mL (≈ 2.43 µM) in experiment [2]; 1.5 µg/mL (≈ 1.82 µM) in experiment [3]; 4 µg/mL (≈ 4.86 µM) in experiment [4]; 4 µg/mL (≈ 4.86 µM) in [5]; 2 µg/mL (≈ 2.43 µM) in [6].
For `CN(C)[C@@H]1C(O)=C(C(N)=O)C(=O)[C@@]2(O)C(O)=C3C(=O)c4c(O)cccc4[C@@](C)(O)[C@H]3C[C@@H]12` [TETRACYCLINE], the MIC in experiment [1] was 4 µg/mL (≈ 9 µM); in [2] it was 6 µg/mL (≈ 13.5 µM); in experiment [3], 0.75 µg/mL (≈ 1.69 µM); in experiment [4], 48 µg/mL (≈ 108 µM); in experiment [5] it was 8 µg/mL (≈ 18 µM); in experiment [6] it was 0.5 µg/mL (≈ 1.13 µM).
With `CC1(C)S[C@@H]2[C@H](NC(=O)[C@H](C(=O)O)c3ccsc3)C(=O)N2[C@H]1C(=O)O` [TICARCILLIN], the minimum inhibitory concentration (MIC) in experiment [7] was above 256 µg/mL; in experiment [8] it was 1 µg/mL (≈ 2.6 µM); in experiment [9], 1 µg/mL (≈ 2.6 µM); in experiment [10], above 256 µg/mL; in experiment [11], 8 µg/mL (≈ 20.8 µM); in [12], 8 µg/mL (≈ 20.8 µM).
Take `CN(C)c1cc(NC(=O)CNC(C)(C)C)c(O)c2c1C[C@H]1C[C@H]3[C@H](N(C)C)C(O)=C(C(N)=O)C(=O)[C@@]3(O)C(O)=C1C2=O` [TIGECYCLINE]: the MIC in experiment [1] was determined as 1.5 µg/mL (≈ 2.56 µM); in experiment [2] it was 2 µg/mL (≈ 3.41 µM); in [3], 3 µg/mL (≈ 5.12 µM); in experiment [4], 4 µg/mL (≈ 6.83 µM); in experiment [5], 0.5 µg/mL (≈ 0.854 µM); in [6], 0.047 µg/mL (≈ 0.0803 µM).
